Laboratory results from ChEMBL document CHEMBL4699407, “Isoquinoline thiosemicarbazone displays potent anticancer activity with in vivo efficacy against aggressive leukemias” (RSC Med Chem, 2020).
Calls of active or inactive are those of the source. No cut-off for these calls is given here.

Columns and labels:
[1] = system: MIA PaCa-2; experiment: Induction of DNA damage in human MIA PaCa-2 cells assessed as decrease in CTP level at 25 nM in presence of Cu2+ incubated for 48 hrs by LC-MS/MS analysis; assay type: functional, cell-based
Procedure, shortened: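 MIAPACA2 cells were given 25 nM compound plus 20 μM Cu(II) for 48 h in glucose-free DMEM with 10% dialyzed FBS and 11 mM [U-13C6]glucose. Nucleotide pools were quantified by LC-MS/MS with multiple reaction monitoring. Mean ± SD, n = 3, two-way ANOVA with Bonferroni correction.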

[2] = system: MIA PaCa-2; experiment: Induction of DNA damage in human MIA PaCa-2 cells assessed as increase in pH2A.X phosphorylation at 10 nM in presence of Cu2+ incubated for 48 hrs by immunoblot assay; assay type: functional, cell-based
Procedure, shortened: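 Treated with 10 nM compound plus 20 μM Cu(II). Lysed in RIPA buffer with protease and phosphatase inhibitors, then sonicated and centrifuged at 20 000g, 4 °C. Protein measured by micro BCA, and equal amounts run on bis-tris gels. Primary antibodies in 5% BSA/TBST; HRP-linked anti-rabbit or anti-mouse secondaries at 1:2500. Chemiluminescent detection on film; representative blot.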

[3] = system: MIA PaCa-2; experiment: Cytotoxicity against human MIA PaCa2 cells assessed as reduction in cell viability at 25 nM in presence of Cu2+ and 2-DG incubated for 48 hrs by trypan blue assay; assay type: functional, cell-based
Procedure, shortened: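 MIAPACA2 cells were given 25 nM compound plus 20 μM Cu(II), with or without 2-deoxyglucose (2 mM), for 48 h. Viability was read by trypan blue staining on a Vi-Cell counter. Mean ± SD, n = 2, Student t-test.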

[4] = system: MIA PaCa-2; experiment: Induction of apoptosis in human MIA PaCa-2 cells assessed as increase in early apoptotic cells at 25 nM incubated for 72 hrs by annexin V and propidium iodide staining based flow cytometry analysis relative to control; assay type: functional
Procedure, shortened: (§1)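 Cells given 25 nM compound with or without 20 μM Cu(II) and/or the ATR inhibitor VE-822 at 250 nM for 72 h. Stained with annexin V-FITC and propidium iodide, then analysed on a five-laser flow cytometer to score viable, early apoptotic, late apoptotic and necrotic fractions against vehicle.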

[5] = system: MIA PaCa-2; experiment: Induction of apoptosis in human MIA PaCa-2 cells assessed as increase in necrotic cells at 25 nM incubated for 72 hrs by annexin V and propidium iodide staining based flow cytometry analysis relative to control; assay type: functional; procedure, shortened: as §1
[6] = system: L3.6pl; experiment: Cytotoxicity against human L3.6pl cells assessed as reduction in cell viability in presence of Cu2+ incubated for 72 hrs by cell titer-glo luminescent cell viability assay; assay type: functional, cell-based
Procedure, shortened: (§2)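 Cells were grown in DMEM or RPMI with 10% FBS, without antibiotics, at 37 °C, 20% O2, 5% CO2. Adherent lines were seeded at 500 cells/well. Serially diluted compound was given with 20 μM Cu(II) (CuCl2) for 72 h; leukemia models received pre-formed 1:1 copper complex. ATP was read by CellTiter-Glo luminescence. IC50 is relative to DMSO-treated cells.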

[7] = system: SW1990; experiment: Cytotoxicity against human SW1990 cells assessed as reduction in cell viability in presence of Cu2+ incubated for 72 hrs by cell titer-glo luminescent cell viability assay; assay type: functional, cell-based; settings: SW1990, 72 h; procedure, shortened: as §2
[8] = system: PANC-03-27; experiment: Cytotoxicity against human PANC-03-27 cells assessed as reduction in cell viability in presence of Cu2+ incubated for 72 hrs by cell titer-glo luminescent cell viability assay; assay type: functional, cell-based; settings: PANC-03-27, 72 h; procedure, shortened: as §2
[9] = system: PANC-1; experiment: Cytotoxicity against human PANC-1 cells assessed as reduction in cell viability in presence of Cu2+ incubated for 72 hrs by cell titer-glo luminescent cell viability assay; assay type: functional, cell-based; settings: PANC-1, 72 h; procedure, shortened: as §2
[10] = system: MIA PaCa-2; experiment: Induction of apoptosis in human MIA PaCa-2 cells assessed as increase in late apoptotic cells at 25 nM in presence of ATRi incubated for 72 hrs by annexin V and propidium iodide staining based flow cytometry analysis relative to control; assay type: functional; procedure, shortened: as §1
[11] = system: MIA PaCa-2; experiment: Induction of apoptosis in human MIA PaCa-2 cells assessed as increase in early apoptotic cells at 25 nM in presence of Cu2+ incubated for 72 hrs by annexin V and propidium iodide staining based flow cytometry analysis relative to control; assay type: functional; procedure, shortened: as §1
[12] = system: MIA PaCa-2; experiment: Induction of mitochondrial ROS generation in human MIA PaCa-2 cells at 25 nM in presence of Cu2+ incubated for 24 hrs by MitoSox red dye based flow cytometry analysis; assay type: functional; settings: Mitochondria
Procedure, shortened: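 Exposure was 25 nM compound plus 20 μM Cu(II) for 24 h. Cells washed, stained with MitoSOX for 30 min at 37 °C, washed with PBS and analysed by flow cytometry. Mean ± SD, n = 2, Student t-test.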

[13] = system: MIA PaCa-2; experiment: Cytotoxicity against human MIA PaCa2 cells assessed as reduction in cell viability at 25 nM in presence of Cu2+ and BCPS incubated for 24 hrs by trypan blue assay; assay type: functional, cell-based
Procedure, shortened: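 MIAPACA2 cells were given 25 nM compound plus 20 μM Cu(II) for 24 h, with or without the membrane-impermeable copper chelator bathocuproine disulfonate (300 μM). Viable cells were measured by trypan blue exclusion on a Vi-Cell counter.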

With `CN(C)C(=S)NN=Cc1nccc2cc(F)ccc12` the Activity [1] was “inactive”, the Activity [2] was “Active” and the Activity [3] was “Active”. For the same molecule, the Activity [4] was 1.85%, the Activity [5] was 2.49% and the IC50 [6] was 1 nM. It also gave an IC50 [7] of 1 nM, an IC50 [8] of 1 nM and an IC50 [9] of 1 nM. For the same molecule, the Activity [10] was 18.8%, the Activity [11] was 13.9% and the Activity [12] was “Active”. For the same molecule, the Activity [13] was “inactive”.
